# Data reported in paper PMC10074403 (Chemical Science, 2023).
# Tests used:
# A2780 cells = experiment: Intracellular EdU release from PE NPs; assay type: cell-based, human; settings: 10 μM EdU equiv., 6 h with PE NPs (1 h with EdU), azide-488
# Outline: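 Human ovarian adenocarcinoma A2780 cells are treated with nanoparticles of mutual prodrugs built with the nucleoside analog EdU as a gemcitabine surrogate, or with free EdU; nanoparticle exposure is 6 h. EdU incorporated into DNA is detected by click reaction with azide-488. Images show green overlap with blue-stained nuclei (cyan) to indicate nuclear EdU incorporation.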
# [1] = tested on: A549 human lung adenocarcinoma xenografts; experiment: In vivo anticancer efficacy in A549 xenografts; design: species or system female BALB/c nude mice; settings: PTX 20 mg kg−1 equiv., Gem 6.4 mg kg−1, i.v. on days 0, 3, 6; n = 5
SMILES,Distribution of green fluorescence (EdU incorporation into nuclei) (A2780 cells),A549 tumor growth (relative tumor size) [1]
"C#Cc1cn([C@H]2C[C@H](O)[C@@H](CO)O2)c(=O)[nH]c1=O [EdU, 5-ethynyl-2′-deoxyuridine]",centralized in the area of the nucleus,–
"Nc1ccn([C@@H]2O[C@H](CO)[C@@H](O)C2(F)F)c(=O)n1 [Gem, gemcitabine]",–,failed to effectively suppress tumor growth
